In ChEMBL document CHEMBL4715780, “Biological evaluation of tetracationic compounds based on two 1,4-diazabicyclo[2.2.2]octane moieties connected by different linkers” (Bioorg Med Chem, 2016):

What was measured:
Staphylococcus aureus [1] = test: Antibacterial activity against […] Staphylococcus aureus ATCC 25923 assessed as concentration required to inhibit visible growth by CLSI protocol based serial microdilution method; format: functional
Staphylococcus aureus [2] = test: Antibacterial activity against […] Staphylococcus aureus ATCC 25923 assessed as bacterial growth inhibition by CLSI protocol based serial microdilution method; format: functional
Enterococcus faecalis [3] = test: Antibacterial activity against Enterococcus faecalis ATCC 51299 assessed as concentration required to inhibit visible growth by CLSI protocol based serial microdilution method; format: functional
Enterococcus faecalis [4] = test: Antibacterial activity against Enterococcus faecalis ATCC 51299 assessed as bacterial growth inhibition by CLSI protocol based serial microdilution method; format: functional
Pseudomonas aeruginosa [5] = test: Antibacterial activity against Pseudomonas aeruginosa ATCC 9027 assessed as concentration required to inhibit visible growth by CLSI protocol based serial microdilution method; format: functional
Pseudomonas aeruginosa [6] = test: Antibacterial activity against Pseudomonas aeruginosa ATCC 9027 assessed as bacterial growth inhibition by CLSI protocol based serial microdilution method; format: functional
Escherichia coli [7] = test: Antibacterial activity against Escherichia coli ATCC 25922 assessed as concentration required to inhibit visible growth by CLSI protocol based serial microdilution method; format: functional
Escherichia coli [8] = test: Antibacterial activity against Escherichia coli ATCC 25922 assessed as bacterial growth inhibition by CLSI protocol based serial microdilution method; format: functional
Salmonella typhimurium [9] = test: Antibacterial activity against Salmonella enterica ATCC 14028 assessed as concentration required to inhibit visible growth by CLSI protocol based serial microdilution method; format: functional, Salmonella enterica subsp. enterica serovar Typhimurium
Salmonella typhimurium [10] = test: Antibacterial activity against Salmonella enterica ATCC 14028 assessed as bacterial growth inhibition by CLSI protocol based serial microdilution method; format: functional, Salmonella enterica subsp. enterica serovar Typhimurium
Citrobacter freundii [11] = test: Antibacterial activity against Citrobacter freundii ATCC 8090 assessed as concentration required to inhibit visible growth by CLSI protocol based serial microdilution method; format: functional
Citrobacter freundii [12] = test: Antibacterial activity against Citrobacter freundii ATCC 8090 assessed as bacterial growth inhibition by CLSI protocol based serial microdilution method; format: functional
Proteus vulgaris [13] = test: Antibacterial activity against Proteus vulgaris ATCC 6380 assessed as concentration required to inhibit visible growth by CLSI protocol based serial microdilution method; format: functional
Proteus vulgaris [14] = test: Antibacterial activity against Proteus vulgaris ATCC 6380 assessed as bacterial growth inhibition by CLSI protocol based serial microdilution method; format: functional
Candida albicans [15] = test: Antifungal activity against Candida albicans CEMTC 34 assessed as concentration required to inhibit visible growth by CLSI protocol based serial microdilution method; format: functional
Procedure, shortened: (§1)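 Candida albicans grown in Sabouraud dextrose broth with two-fold serial compound dilutions from water stocks; final inoculum about 5 × 10⁵ CFU/mL. Incubated at 37 °C with orbital shaking (580 rpm). MIC is the lowest concentration preventing growth, by absorbance at 595 nm. MFC is the lowest concentration with no visible growth. Duplicates in two separate experiments.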

Candida albicans [16] = test: Antifungal activity against Candida albicans CEMTC 34 assessed as fungal growth inhibition by CLSI protocol based serial microdilution method; format: functional; procedure, shortened: as §1
[17] = Cytotoxicity against human MCF7 cells assessed as reduction in cell viability measured after 24 hrs by MTT assay; format: cell-based
Procedure, shortened: (§2)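 HEK293T or MCF-7 cells in IMDM with 10% FBS, seeded at 20,000 per well and grown overnight. Compounds at […] in fresh medium for 24 h at 37 °C, 5% CO₂. MTT then added for 4 h, precipitate dissolved overnight in SDS-HCl, absorbance read at 570 nm. Viability expressed relative to untreated cells, giving CC₅₀. Duplicate wells, at least two independent repeats.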

[18] = Cytotoxicity against HEK293T cells assessed as reduction in cell viability measured after 24 hrs by MTT assay; format: cell-based, HEK-293T; details: human; procedure, shortened: as §2
[19] = Selectivity index, ratio of CC50 for HEK293T cells assessed as reduction in cell viability measured after 24 hrs by MTT assay to MIC for Staphylococcus aureus ATCC 25923 assessed as bacterial growth inhibition by CLSI protocol based serial microdilution method; format: toxicity; details: human, read-out: Selectivity Index
[20] = Selectivity index, ratio of CC50 for HEK293T cells assessed as reduction in cell viability measured after 24 hrs by MTT assay to MIC for Enterococcus faecalis ATCC 51299 assessed as bacterial growth inhibition by CLSI protocol based serial microdilution method; format: toxicity; details: human, read-out: Selectivity Index
[21] = Selectivity index, ratio of CC50 for HEK293T cells assessed as reduction in cell viability measured after 24 hrs by MTT assay to MIC for Pseudomonas aeruginosa ATCC 9027 assessed as bacterial growth inhibition by CLSI protocol based serial microdilution method; format: toxicity; details: human, read-out: Selectivity Index
[22] = Selectivity index, ratio of CC50 for HEK293T cells assessed as reduction in cell viability measured after 24 hrs by MTT assay to MIC for Escherichia coli ATCC 25922 assessed as bacterial growth inhibition by CLSI protocol based serial microdilution method; format: toxicity; details: human, read-out: Selectivity Index
[23] = Selectivity index, ratio of CC50 for HEK293T cells assessed as reduction in cell viability measured after 24 hrs by MTT assay to MIC for Citrobacter freundii ATCC 8090 assessed as bacterial growth inhibition by CLSI protocol based serial microdilution method; format: toxicity; details: human, read-out: Selectivity Index
[24] = Selectivity index, ratio of CC50 for HEK293T cells assessed as reduction in cell viability measured after 24 hrs by MTT assay to MIC for Proteus vulgaris ATCC 6380 assessed as bacterial growth inhibition by CLSI protocol based serial microdilution method; format: toxicity; details: human, read-out: Selectivity Index
[25] = Selectivity index, ratio of CC50 for HEK293T cells assessed as reduction in cell viability measured after 24 hrs by MTT assay to MIC for Candida albicans CEMTC 34 assessed as bacterial growth inhibition by CLSI protocol based serial microdilution method; format: toxicity; details: human, read-out: Selectivity Index
Procedure, shortened: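 SI = CC₅₀ (HEK293T) / MIC. HEK293T cells were seeded at 20,000/well overnight, then exposed to 10–250 µg/mL in IMDM with 10% FBS for 24 h. MTT was added for 4 h, solubilised with SDS-HCl, and read at 570 nm; duplicates, ≥2 independent runs. MIC came from two-fold dilutions in Sabouraud dextrose broth at ~5 × 10⁵ CFU/mL, 37 °C with shaking, read at 595 nm, in duplicate.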

Influenza A virus = test: Antiviral activity against Influenza A virus (A/Puerto Rico/8/34 (H1N1) infected in MDCK cells assessed as decrease in viral titer preincubated for 1 hr followed by viral infection and cultivated for 48 hrs followed by supernatant transferred to chicken erythrocyte for 1 hr followed by measuring ability to cause positive hemagglutination; format: functional, organism-based; details: A/Puerto Rico/8/1934(H1N1)
Procedure, shortened: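 MDCK monolayers in MEM were pre-incubated with compound for 1 h at 37 °C, then infected with 10-fold virus dilutions (10⁻¹–10⁻⁶) and held 48 h at 37 °C, 5% CO₂. Supernatant was mixed with an equal volume of 1% chicken erythrocytes, 60 min at room temperature. Titre was taken from the highest dilution giving full agglutination (log₁₀ EID₅₀). Triplicate per concentration.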

[26] = Cytotoxicity against MDCK cells assessed as cell death incubated for 48 hrs by MTT assay; format: cell-based, Canis lupus familiaris; details: dog
[27] = Selectivity index, ratio of CC50 for MDCK cells to EC50 for Influenza A virus (A/Puerto Rico/8/34 (H1N1)) infected in MDCK cells; format: toxicity, cell-based; details: dog, read-out: Ratio CC50/EC50
Procedure, shortened: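 Ratio of CC₅₀ to EC₅₀, both in MDCK cells, with cytotoxicity run in parallel with the antiviral assay. EC₅₀ is the concentration halving virus production (0.3 log₁₀ EID₅₀ titre drop). It was obtained after 1 h compound pre-incubation, infection, 48 h at 37 °C, and hemagglutination read-out with 1% chicken erythrocytes.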

[28] = Selectivity index, ratio of CC50 for HEK293T cells assessed as reduction in cell viability measured after 24 hrs by MTT assay to MIC for Salmonella enterica ATCC 14028 assessed as bacterial growth inhibition by CLSI protocol based serial microdilution method; format: toxicity; details: human, read-out: Selectivity Index

Row | SMILES | MBC (Staphylococcus aureus [1]) [µg/mL] | MIC (Staphylococcus aureus [2]) [µg/mL] | MBC (Enterococcus faecalis [3]) [µg/mL] | MIC (Enterococcus faecalis [4]) [µg/mL] | MBC (Pseudomonas aeruginosa [5]) [µg/mL] | MIC (Pseudomonas aeruginosa [6]) [µg/mL] | MBC (Escherichia coli [7]) [µg/mL] | MIC (Escherichia coli [8]) [µg/mL] | MBC (Salmonella typhimurium [9]) [µg/mL] | MIC (Salmonella typhimurium [10]) [µg/mL] | MBC (Citrobacter freundii [11]) [µg/mL] | MIC (Citrobacter freundii [12]) [µg/mL] | MBC (Proteus vulgaris [13]) [µg/mL] | MIC (Proteus vulgaris [14]) [µg/mL] | MFC (Candida albicans [15]) [µg/mL] | MIC (Candida albicans [16]) [µg/mL] | CC50 at 24 h [17] [µg/mL] | CC50 at 24 h [18] [µg/mL] | selectivity ratio at 24 h [19] | selectivity ratio at 24 h [20] | also measured
1 | CCCCCCCCCCCC[N+]12CC[N+](Cc3cccc(C[N+]45CC[N+](CCCCCCCCCCCC)(CC4)CC5)c3)(CC1)CC2 | 1.6 | 0.6 | 1.6 | 1.6 | 3.1 | 1.6 | 3.1 | 1.6 | 3.1 | 1.6 | 3.1 | 1.6 | 25 | 25 | 12.5 | 12.5 | 17 | 16 | 27 | 10 | selectivity ratio at 24 h [21]: 10; selectivity ratio at 24 h [22]: 10; selectivity ratio at 24 h [23]: 10; selectivity ratio at 24 h [24]: < 1; selectivity ratio at 24 h [25]: 1; EC50 (Influenza A virus): 1.3 µg/mL; CC50 at 48 h [26]: 8.4 µg/mL; selectivity ratio [27]: 6; selectivity ratio at 24 h [28]: 10
2 | CCCCCCCCCCCC[N+]12CC[N+](CCCC[N+]34CC[N+](CCCCCCCCCCCC)(CC3)CC4)(CC1)CC2 | 1.2 | 0.6 | 1.6 | 1.6 | 3.1 | 1.6 | 3.1 | 1.6 | 3.1 | 1.6 | 1.6 | 1.6 | > 100 | 25 | 6.3 | 6.3 | 4 | 4 | 7 | 3 | selectivity ratio at 24 h [21]: 3; selectivity ratio at 24 h [22]: 3; selectivity ratio at 24 h [23]: 3; selectivity ratio at 24 h [24]: < 1; selectivity ratio at 24 h [25]: < 1; EC50 (Influenza A virus): > 3 µg/mL; CC50 at 48 h [26]: 6.8 µg/mL; selectivity ratio [27]: < 2; selectivity ratio at 24 h [28]: 3
3 | CCCCCCCCCCCC[N+]12CC[N+](CCCCC[N+]34CC[N+](CCCCCCCCCCCC)(CC3)CC4)(CC1)CC2 | 1.2 | 0.6 | 1.6 | 1.6 | 6.3 | 3.1 | 3.1 | 1.6 | 3.1 | 1.6 | 3.1 | 1.6 | > 100 | > 100 | 12.5 | 6.3 | 7 | 7.5 | 13 | 5 | selectivity ratio at 24 h [21]: 2; selectivity ratio at 24 h [22]: 5; selectivity ratio at 24 h [23]: 5; selectivity ratio at 24 h [24]: < 1; selectivity ratio at 24 h [25]: 1; EC50 (Influenza A virus): 2.4 µg/mL; CC50 at 48 h [26]: 9.7 µg/mL; selectivity ratio [27]: 4; selectivity ratio at 24 h [28]: 5
